# According to ChEMBL document CHEMBL1938329, “The discovery of potent, selective, and orally active pyrazoloquinolines as PDE10A inhibitors for the treatment of Schizophrenia” (Bioorg Med Chem Lett, 2012):
# Calls of active or inactive are those of the source. No cut-off for these calls is given here.
# Key:
# [1] = AUC (0 to 6 hrs) in rat at 10 mg/kg, po; type: ADME, organism-based; design: time < 6 hr, dose 10 mg/kg, route oral; settings: plasma
# Procedure, shortened: (§1)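 Rat cassette-accelerated rapid screen, 10 mg/kg oral. Plasma exposure measured over 0–6 h. Brain drug concentration taken at 6 h. Brain/plasma ratio is brain over plasma drug concentration at 6 h.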
# [2] = biological target: cAMP and cAMP-inhibited cGMP 3',5'-cyclic phosphodiesterase 10A (Homo sapiens, UniProt Q9Y233); test: Inhibition of recombinant human PDE10A using [3H]cAMP as substrate by scintillation proximity assay
# Procedure, shortened: (§2)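 Scintillation proximity assay with [³H]cAMP as substrate, measuring hydrolysis of cAMP to AMP by recombinant human PDEs 1–11. Ki values are means of at least two experiments.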
# [3] = Drug uptake in rat brain at 10 mg/kg, po after 6 hrs; type: ADME, organism-based; design: dose 10 mg/kg, route oral; settings: read-out: Drug uptake; procedure, shortened: as §1
# [4] = biological target: Phosphodiesterase 6; test: Inhibition of recombinant human PDE6 using [3H]cAMP as substrate by scintillation proximity assay; type: protein assay; procedure, shortened: as §2
# [5] = biological target: T1, Phosphodiesterase 6 (Homo sapiens) (UniProt Q13956+P18545+P35913+O43924+P16499+P51160); test: Inhibition of recombinant human PDE6 using [3H]cAMP as substrate at 3.6 uM by scintillation proximity assay; type: protein assay
# [6] = biological target: Phosphodiesterase 7 (Homo sapiens, UniProt Q13946+Q9NP56); test: Inhibition of recombinant human PDE7 using [3H]cAMP as substrate by scintillation proximity assay; type: protein assay; procedure, shortened: as §2
# [7] = biological target: Phosphodiesterase 8 (Homo sapiens, UniProt O95263+O60658); test: Inhibition of recombinant human PDE8 using [3H]cAMP as substrate by scintillation proximity assay; type: protein assay; procedure, shortened: as §2
# [8] = biological target: High affinity cGMP-specific 3',5'-cyclic phosphodiesterase 9A (Homo sapiens, UniProt O76083); test: Inhibition of recombinant human PDE9 using [3H]cAMP as substrate by scintillation proximity assay; procedure, shortened: as §2
# [9] = biological target: Dual 3',5'-cyclic-AMP and -GMP phosphodiesterase 11A (Homo sapiens, UniProt Q9HCR9); test: Inhibition of recombinant human PDE11 using [3H]cAMP as substrate by scintillation proximity assay; procedure, shortened: as §2
# [10] = Ratio of drug level in brain to plasma in rat at 10 mg/kg, po at 6 hrs; type: ADME, organism-based; design: dose 10 mg/kg, route oral; settings: read-out: BPR; procedure, shortened: as §1
# [11] = Plasma protein binding in rat; type: ADME, cell-free; settings: read-out: PPB (converted)
# [12] = AUC in dog at 2 mg/kg, po; type: ADME, organism-based, Canis lupus familiaris; design: dose 2 mg/kg, route oral; settings: plasma
# [13] = Clearance in human hepatocytes assessed per million of cells; type: ADME, cell-based, Hepatocyte; settings: read-out: CLH
# [14] = Clearance in rat hepatocytes assessed per million of cells; type: ADME, cell-based, Hepatocyte; settings: read-out: CLH
# [15] = Clearance in dog hepatocytes assessed per million of cells; type: ADME, cell-based, Canis lupus familiaris, Hepatocyte; settings: read-out: CLH
# [16] = Clearance in cebus monkey hepatocytes assessed per million of cells; type: ADME, cell-based, Hepatocyte; settings: cebus capucinus, read-out: CLH
# [17] = Efflux ratio of permeability in human Caco2 cells; type: ADME, cell-based; settings: Caco-2
# [18] = tested on: Rattus norvegicus; test: Antipsychotic activity in po dosed CD rat assessed as inhibition of MK-801 induced hyperactivity relative to control; type: functional
# Procedure, shortened: (§3)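 Male CD rats habituated to locomotor activity chambers 24 h before testing. On test day, MK-801 (0.3 mg/kg, sc) co-administered with PDE10 inhibitor (po), then rats placed in apparatus. Inhibition expressed as percent of activity in inhibitor + MK-801 group relative to vehicle + MK-801 group.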
# [19] = organism: Rattus norvegicus; test: Sedative activity in rat assessed as hypolocomotion by spontaneous locomotor activity test; type: organism-based; settings: in vivo
# Procedure, shortened: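 Hypolocomotion assessed in rats by spontaneous locomotor activity test, run to distinguish reversal of MK-801-induced behaviour from compound-induced hypolocomotion; ED₅₀ derived.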
# [20] = biological target: cGMP-specific 3',5'-cyclic phosphodiesterase (Homo sapiens, UniProt O76074); test: Inhibition of recombinant human PDE5A using [3H]cAMP as substrate by scintillation proximity assay; procedure, shortened: as §2
# [21] = biological target: Phosphodiesterase 1 (Homo sapiens, UniProt P54750+Q01064+Q14123); test: Inhibition of recombinant human PDE1 using [3H]cAMP as substrate by scintillation proximity assay; type: protein assay; procedure, shortened: as §2
# [22] = biological target: cGMP-dependent 3',5'-cyclic phosphodiesterase (Homo sapiens, UniProt O00408); test: Inhibition of recombinant human PDE2 using [3H]cAMP as substrate by scintillation proximity assay; procedure, shortened: as §2
# [23] = biological target: Phosphodiesterase 3 (Homo sapiens, UniProt Q14432+Q13370); test: Inhibition of recombinant human PDE3 using [3H]cAMP as substrate by scintillation proximity assay; type: protein assay; procedure, shortened: as §2
# [24] = biological target: Phosphodiesterase 4 (Homo sapiens, UniProt P27815+Q08499+Q07343+Q08493); test: Inhibition of recombinant human PDE4 using [3H]cAMP as substrate by scintillation proximity assay; type: protein assay; procedure, shortened: as §2
# [25] = biological target: T1, Phosphodiesterase 6 (Homo sapiens); test: Inhibition of recombinant human PDE6 using [3H]cAMP as substrate at 1 uM by scintillation proximity assay; type: protein assay
# [26] = tested on: Rattus norvegicus; test: Antipsychotic activity in CD rat assessed as inhibition of MK-801-induced hyperactivity at 30 mg/kg, po relative to control; type: functional, organism-based; design: dose 30 mg/kg; procedure, shortened: as §3
# [27] = tested on: Rattus norvegicus; test: Antipsychotic activity in CD rat assessed as inhibition of MK-801-induced hyperactivity at 10 mg/kg, po relative to control; type: functional, organism-based; design: dose 10 mg/kg; procedure, shortened: as §3
# Chain of cAMP and cAMP-inhibited cGMP 3',5'-cyclic phosphodiesterase 10A (Q9Y233 whole entry): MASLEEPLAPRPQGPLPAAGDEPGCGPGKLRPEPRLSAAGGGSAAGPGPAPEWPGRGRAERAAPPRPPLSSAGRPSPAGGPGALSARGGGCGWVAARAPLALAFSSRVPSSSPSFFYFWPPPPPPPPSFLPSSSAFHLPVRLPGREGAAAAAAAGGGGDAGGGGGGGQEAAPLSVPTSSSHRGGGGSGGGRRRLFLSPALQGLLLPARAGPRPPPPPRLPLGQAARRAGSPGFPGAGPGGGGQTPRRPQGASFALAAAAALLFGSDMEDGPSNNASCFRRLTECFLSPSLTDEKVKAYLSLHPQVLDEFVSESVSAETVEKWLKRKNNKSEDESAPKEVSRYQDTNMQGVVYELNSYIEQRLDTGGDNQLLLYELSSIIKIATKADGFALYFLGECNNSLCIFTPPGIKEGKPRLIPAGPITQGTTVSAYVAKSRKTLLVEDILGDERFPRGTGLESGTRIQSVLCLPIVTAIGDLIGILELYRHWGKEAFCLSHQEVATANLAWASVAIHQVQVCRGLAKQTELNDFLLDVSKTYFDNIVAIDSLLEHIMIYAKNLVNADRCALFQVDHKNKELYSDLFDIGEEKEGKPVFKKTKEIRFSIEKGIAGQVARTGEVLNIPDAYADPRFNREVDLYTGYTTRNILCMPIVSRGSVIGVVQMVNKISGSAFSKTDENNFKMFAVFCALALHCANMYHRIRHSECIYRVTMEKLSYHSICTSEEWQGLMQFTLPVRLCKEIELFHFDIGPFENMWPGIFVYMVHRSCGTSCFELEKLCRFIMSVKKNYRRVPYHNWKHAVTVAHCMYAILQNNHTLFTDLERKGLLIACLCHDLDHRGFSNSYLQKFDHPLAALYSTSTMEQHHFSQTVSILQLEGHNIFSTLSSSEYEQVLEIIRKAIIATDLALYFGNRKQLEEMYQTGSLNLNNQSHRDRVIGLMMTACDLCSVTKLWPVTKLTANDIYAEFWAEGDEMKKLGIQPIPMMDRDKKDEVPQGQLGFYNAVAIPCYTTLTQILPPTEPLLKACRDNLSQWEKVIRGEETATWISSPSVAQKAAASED
# Chain of cGMP-dependent 3',5'-cyclic phosphodiesterase (O00408 whole entry): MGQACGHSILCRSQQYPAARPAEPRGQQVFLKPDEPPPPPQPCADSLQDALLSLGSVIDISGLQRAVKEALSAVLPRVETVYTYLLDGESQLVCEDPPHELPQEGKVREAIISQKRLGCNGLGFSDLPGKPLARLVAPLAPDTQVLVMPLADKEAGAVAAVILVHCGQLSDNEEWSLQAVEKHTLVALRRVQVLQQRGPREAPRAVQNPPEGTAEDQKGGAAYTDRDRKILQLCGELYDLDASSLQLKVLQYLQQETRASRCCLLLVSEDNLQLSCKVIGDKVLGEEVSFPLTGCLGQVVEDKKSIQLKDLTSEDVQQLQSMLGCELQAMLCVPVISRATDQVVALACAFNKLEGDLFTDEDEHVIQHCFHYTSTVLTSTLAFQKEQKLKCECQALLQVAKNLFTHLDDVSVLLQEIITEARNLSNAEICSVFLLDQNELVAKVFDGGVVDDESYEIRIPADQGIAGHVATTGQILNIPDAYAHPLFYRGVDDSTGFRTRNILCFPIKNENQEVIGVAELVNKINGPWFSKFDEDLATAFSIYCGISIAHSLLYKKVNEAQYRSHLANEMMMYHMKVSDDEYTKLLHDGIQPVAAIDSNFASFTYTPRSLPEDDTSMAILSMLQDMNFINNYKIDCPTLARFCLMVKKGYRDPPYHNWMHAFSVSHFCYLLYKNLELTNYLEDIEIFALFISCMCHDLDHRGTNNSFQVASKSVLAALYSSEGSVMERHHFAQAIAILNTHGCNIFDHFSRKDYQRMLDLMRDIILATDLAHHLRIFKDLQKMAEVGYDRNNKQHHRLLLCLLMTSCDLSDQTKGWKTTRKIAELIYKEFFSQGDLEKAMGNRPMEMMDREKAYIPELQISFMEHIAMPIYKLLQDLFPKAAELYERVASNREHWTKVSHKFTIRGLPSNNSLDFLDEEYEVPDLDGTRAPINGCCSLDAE
# Chain of Dual 3',5'-cyclic-AMP and -GMP phosphodiesterase 11A (Q9HCR9 whole entry): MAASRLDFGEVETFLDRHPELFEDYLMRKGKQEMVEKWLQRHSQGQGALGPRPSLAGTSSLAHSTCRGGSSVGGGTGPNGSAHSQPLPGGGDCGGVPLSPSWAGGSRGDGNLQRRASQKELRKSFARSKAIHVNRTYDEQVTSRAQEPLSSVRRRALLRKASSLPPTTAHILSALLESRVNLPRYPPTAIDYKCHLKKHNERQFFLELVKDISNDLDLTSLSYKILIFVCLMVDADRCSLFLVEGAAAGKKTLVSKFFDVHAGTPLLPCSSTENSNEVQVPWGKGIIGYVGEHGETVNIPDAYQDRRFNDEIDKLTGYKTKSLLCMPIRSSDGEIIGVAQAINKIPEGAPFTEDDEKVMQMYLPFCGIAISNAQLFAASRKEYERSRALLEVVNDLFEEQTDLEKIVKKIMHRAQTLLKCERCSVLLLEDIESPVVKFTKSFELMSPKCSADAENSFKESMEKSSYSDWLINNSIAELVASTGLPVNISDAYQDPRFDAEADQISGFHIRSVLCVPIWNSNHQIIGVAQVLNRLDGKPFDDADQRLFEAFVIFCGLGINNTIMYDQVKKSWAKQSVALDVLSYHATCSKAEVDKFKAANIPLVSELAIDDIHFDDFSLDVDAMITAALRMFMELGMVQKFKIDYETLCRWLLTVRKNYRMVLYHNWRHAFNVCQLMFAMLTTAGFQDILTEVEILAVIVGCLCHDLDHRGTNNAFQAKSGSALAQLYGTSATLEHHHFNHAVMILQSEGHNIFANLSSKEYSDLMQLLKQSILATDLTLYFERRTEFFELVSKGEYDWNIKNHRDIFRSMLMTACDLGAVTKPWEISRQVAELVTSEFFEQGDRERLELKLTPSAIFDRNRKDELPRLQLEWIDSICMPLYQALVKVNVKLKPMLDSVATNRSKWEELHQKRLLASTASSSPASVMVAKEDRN
# Chain of High affinity cGMP-specific 3',5'-cyclic phosphodiesterase 9A (O76083 whole entry): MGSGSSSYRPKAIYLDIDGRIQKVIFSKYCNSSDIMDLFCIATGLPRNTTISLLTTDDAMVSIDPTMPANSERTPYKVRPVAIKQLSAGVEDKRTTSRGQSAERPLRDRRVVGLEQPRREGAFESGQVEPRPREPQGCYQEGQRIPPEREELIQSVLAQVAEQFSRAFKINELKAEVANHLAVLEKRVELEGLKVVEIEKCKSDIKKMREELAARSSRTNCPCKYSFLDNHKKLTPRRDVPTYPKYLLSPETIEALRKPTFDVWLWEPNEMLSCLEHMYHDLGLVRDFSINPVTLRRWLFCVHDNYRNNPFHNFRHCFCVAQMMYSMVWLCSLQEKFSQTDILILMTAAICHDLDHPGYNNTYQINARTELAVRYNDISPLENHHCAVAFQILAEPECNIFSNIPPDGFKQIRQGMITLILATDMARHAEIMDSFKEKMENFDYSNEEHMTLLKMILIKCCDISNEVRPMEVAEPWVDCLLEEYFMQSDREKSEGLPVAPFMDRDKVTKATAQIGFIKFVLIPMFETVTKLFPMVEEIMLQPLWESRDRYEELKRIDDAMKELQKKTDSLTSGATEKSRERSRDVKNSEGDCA
compound,measurement,setting,value
Cc1cc(Cl)cc2c(N3CCNCC3)c3c(C)n[nH]c3nc12,AUC(0-t) at 6 h,[1],0.14 µM·h
same,Ki,[2],0.035 µM
COc1cc(C)c2nc3[nH]nc(C)c3c(N3CCC(NC(N)=O)CC3)c2c1,concentration at 6 h,[3],< 10 ng/g
same,Ki,[2],0.027 µM
COc1cc(C)c2nc3[nH]nc(C)c3c(NCc3ccccn3)c2c1,Ki,[4],1.811 µM
same,Ki,[2],0.006 µM
COc1ccc2nc3[nH]nc(C)c3c(N3CCNCC3)c2c1,Ki,[2],0.585 µM
COc1cc(C)c2nc3[nH]nc(C)c3c(N3CCCCC3)c2c1,Ki,[2],0.363 µM
COc1cc(C)c2nc3[nH]nc(C)c3c(NC3CCNCC3)c2c1,inhibition,[5],48%
same,Ki,[2],0.055 µM
COc1cc(C)c2nc3[nH]nc(C)c3c(N3CCC(O)CC3)c2c1,concentration at 6 h,[3],< 10 ng/g
same,Ki,[2],0.014 µM
COc1cc(C)c2nc3[nH]nc(C)c3c(NC3CCOCC3)c2c1,Ki,[4],0.278 µM
same,Ki,[6],>= 4793 nM
same,Ki,[7],>= 4793 nM
same,Ki,[8],≥ 4.79 µM
same,Ki,[9],≥ 4.79 µM
same,AUC(0-t) at 6 h,[1],11.8 µM·h
same,concentration at 6 h,[3],1100 ng/g
same,Kp at 6 h,[10],0.7
same,fraction unbound,[11],0.07
same,AUC,[12],12.5 µM·h
same,hepatocyte CLint,[13],1.7 µL/min/1e6 cells
same,hepatocyte CLint,[14],2.9 µL/min/1e6 cells
same,hepatocyte CLint,[15],0.8 µL/min/1e6 cells
same,hepatocyte CLint,[16],54 µL/min/1e6 cells
same,efflux ratio,[17],0.7
same,ED50,[18],4 mg/kg
same,ED50,[19],23 mg/kg
same,Ki,[20],17.3 µM
same,Ki,[2],0.012 µM
same,Ki,[21],>= 4793 nM
same,Ki,[22],≥ 4.79 µM
same,Ki,[23],>= 4793 nM
same,Ki,[24],>= 4793 nM
COc1cc(C)c2nc3[nH]nc(C)c3c(N(C)C3CCOCC3)c2c1,Ki,[4],7.383 µM
same,Ki,[2],0.041 µM
COc1cc(C)c2nc3[nH]nc(C)c3c(NCc3ccncc3)c2c1,Ki,[4],0.211 µM
same,Ki,[2],0.0006 µM
COc1cc(C)c2nc3[nH]nc(C)c3c(NCC3CNCCO3)c2c1 (configuration not stated),Ki,[4],13.882 µM
same,Ki,[2],0.005 µM
COc1cc(C)c2nc3[nH]nc(C)c3c(NCC3CCNCC3)c2c1,Ki,[4],14.782 µM
same,Ki,[2],0.015 µM
COc1cc(C)c2nc3[nH]nc(C)c3c(N3CCC(C(N)=O)CC3)c2c1,concentration at 6 h,[3],< 10 ng/g
same,Ki,[2],0.003 µM
COc1cc(C)c2nc3[nH]nc(C)c3c(N3CCCNCC3)c2c1,Ki,[2],0.015 µM
COc1cc(C)c2nc3[nH]nc(C)c3c(NCCC3CCOCC3)c2c1,Ki,[2],0.409 µM
COc1cc(C)c2nc3[nH]nc(C)c3c(OC3CCOCC3)c2c1,AUC(0-t) at 6 h,[1],10.6 µM·h
same,inhibition,[25],30%
same,inhibition,[26],Active
same,inhibition,[27],inactive
same,Ki,[2],0.0031 µM
